Calls of active or inactive are those of the source. No cut-off for these calls is given here.
Assays:
[1] = tested on: Lewis lung carcinoma cell line; test: Antitumor activity against mouse LL/2 cells implanted in C57BL/6 mouse assessed as tumor growth inhibition at 10 mg/kg, ip qd administered for 5 days; assay type: functional, organism-based
[2] = tested on: Lewis lung carcinoma cell line; test: Decrease in PD-L1 expression in mouse LL/2 cells at 10 uM after 24 hrs by Western blot analysis
Homo sapiens = species on record: Homo sapiens; test: Selectivity ratio of IC50 for human full-length recombinant HDAC1 expressed in baculovirus infected Sf9 insect cells to IC50 for human full-length recombinant HDAC6 expressed in baculovirus infected Sf9 insect cells
[3] = biological target: T1, Protein deacetylase HDAC6 (Mus musculus) (UniProt Q9Z2V5); test: Inhibition of HDAC6 in mouse LL/2 cells assessed as reduction in PD-L1 expression at 2 to 10 uM after 24 hrs by Western blot analysis; assay type: cell-based
T1 sequence (whole entry): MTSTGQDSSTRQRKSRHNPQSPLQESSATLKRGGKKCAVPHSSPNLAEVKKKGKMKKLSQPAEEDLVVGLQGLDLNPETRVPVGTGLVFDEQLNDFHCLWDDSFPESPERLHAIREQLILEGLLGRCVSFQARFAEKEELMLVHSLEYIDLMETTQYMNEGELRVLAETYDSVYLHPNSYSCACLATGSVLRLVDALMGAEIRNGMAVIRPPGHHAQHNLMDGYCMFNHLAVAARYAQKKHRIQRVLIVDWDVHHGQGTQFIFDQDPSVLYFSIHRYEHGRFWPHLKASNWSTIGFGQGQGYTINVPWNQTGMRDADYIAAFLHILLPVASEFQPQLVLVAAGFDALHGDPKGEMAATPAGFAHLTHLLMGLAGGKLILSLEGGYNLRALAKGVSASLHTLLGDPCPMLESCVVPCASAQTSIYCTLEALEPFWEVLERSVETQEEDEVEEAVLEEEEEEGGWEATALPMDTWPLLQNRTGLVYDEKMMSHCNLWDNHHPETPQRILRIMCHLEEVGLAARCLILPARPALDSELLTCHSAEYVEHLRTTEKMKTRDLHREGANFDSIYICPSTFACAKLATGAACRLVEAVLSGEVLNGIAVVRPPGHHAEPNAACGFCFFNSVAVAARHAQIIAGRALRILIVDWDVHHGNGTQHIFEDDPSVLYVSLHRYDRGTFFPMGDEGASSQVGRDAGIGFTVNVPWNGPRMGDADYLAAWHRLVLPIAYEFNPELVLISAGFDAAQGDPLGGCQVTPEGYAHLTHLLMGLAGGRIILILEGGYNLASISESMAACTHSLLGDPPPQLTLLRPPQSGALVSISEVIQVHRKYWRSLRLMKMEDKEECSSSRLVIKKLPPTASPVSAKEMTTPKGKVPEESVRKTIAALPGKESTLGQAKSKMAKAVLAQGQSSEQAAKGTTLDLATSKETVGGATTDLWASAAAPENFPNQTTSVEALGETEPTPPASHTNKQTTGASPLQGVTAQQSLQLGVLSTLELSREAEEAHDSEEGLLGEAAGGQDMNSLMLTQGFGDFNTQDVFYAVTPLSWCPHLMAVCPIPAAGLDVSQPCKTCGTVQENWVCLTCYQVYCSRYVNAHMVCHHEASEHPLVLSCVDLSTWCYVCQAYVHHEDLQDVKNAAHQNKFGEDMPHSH

[4] = biological target: T1, Protein deacetylase HDAC6 (Mus musculus); test: Inhibition of HDAC6 in mouse LL/2 cells assessed as induction of alpha tubulin acetylation at 4 uM in presence of paclitaxel after 24 hrs by Western blot analysis relative to control; assay type: cell-based
[5] = tested on: Lewis lung carcinoma cell line; test: Cytotoxicity against mouse LL/2 cells at 0 to 10 uM after 72 hrs in presence of paclitaxel by MTT assay relative to control; assay type: functional, cell-based
How it was run: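 Mouse LL/2 lung cancer cells cultured for 72 h with increasing inhibitor concentrations (0–10 μM) together with paclitaxel. Viability read by MTT. Combination assessed by the Chou-Talalay method as a combination index.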

[6] = biological target: T1, Protein deacetylase HDAC6 (Mus musculus); test: Inhibition of HDAC6 in mouse LL/2 cells assessed as induction of alpha tubulin acetylation at 0.8 uM in presence of paclitaxel after 24 hrs by Western blot analysis relative to control; assay type: cell-based
[7] = biological target: T1, Protein deacetylase HDAC6 (Mus musculus); test: Inhibition of HDAC6 in mouse LL/2 cells assessed as induction of alpha tubulin acetylation at 0.8 uM after 24 hrs by Western blot analysis relative to control; assay type: cell-based
[8] = biological target: Histone deacetylase 1 (Homo sapiens) (UniProt Q13547); test: Inhibition of HDAC1 in human A549 cells assessed as effect on histone H3 acetylation level at 1 uM after 24 hrs by Western blot analysis; assay type: cell-based
Chain of Histone deacetylase 1 (Homo sapiens) (Q13547 whole entry): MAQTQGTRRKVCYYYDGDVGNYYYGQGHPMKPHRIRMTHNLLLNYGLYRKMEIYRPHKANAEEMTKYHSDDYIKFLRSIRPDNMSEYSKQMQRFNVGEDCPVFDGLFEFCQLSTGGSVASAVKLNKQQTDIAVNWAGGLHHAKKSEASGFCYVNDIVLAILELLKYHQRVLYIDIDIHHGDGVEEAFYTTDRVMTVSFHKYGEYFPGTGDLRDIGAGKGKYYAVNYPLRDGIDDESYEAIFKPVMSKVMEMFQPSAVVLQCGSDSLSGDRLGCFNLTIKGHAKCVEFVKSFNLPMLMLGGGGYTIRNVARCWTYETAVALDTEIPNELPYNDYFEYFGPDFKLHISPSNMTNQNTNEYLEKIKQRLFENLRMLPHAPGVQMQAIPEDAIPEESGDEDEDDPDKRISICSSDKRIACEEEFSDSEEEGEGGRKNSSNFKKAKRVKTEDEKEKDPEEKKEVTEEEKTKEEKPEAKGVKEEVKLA

[9] = tested on: Lewis lung carcinoma cell line; test: Antitumor activity against mouse LL/2 cells implanted in C57BL/6 mouse assessed as tumor growth inhibition at 20 mg/kg, po qd administered for 21 consecutive days; assay type: functional, organism-based
[10] = tested on: Lewis lung carcinoma cell line; test: Cytotoxicity against mouse LL/2 cells at 0.8 uM after 72 hrs in presence of paclitaxel by crystal violet staining-based assay relative to control; assay type: functional, cell-based
[11] = biological target: T1, Protein deacetylase HDAC6 (Mus musculus); test: Inhibition of HDAC6 in mouse LL/2 cells assessed as reduction in PD-L1 expression at 2 to 5 uM in presence of paclitaxel after 24 hrs by Western blot analysis; assay type: cell-based
[12] = tested on: Lewis lung carcinoma cell line; test: Cytotoxicity against mouse LL/2 cells at 0.8 uM after 72 hrs in presence of paclitaxel by crystal violet staining-based assay; assay type: functional, cell-based
[13] = tested on: Lewis lung carcinoma cell line; test: Induction of multi-nuclei formation in mouse LL/2 cells at 0.8 uM after 24 hrs in presence of paclitaxel by 4',6-diamidino-2-phenylindole staining-based assay; assay type: functional, cell-based
[14] = biological target: T1, Protein deacetylase HDAC6 (Mus musculus); test: Inhibition of HDAC6 in mouse LL/2 cells assessed as reduction in PD-L1 expression at 10 uM after 24 hrs by Western blot analysis; assay type: cell-based

Row | SMILES | Ratio IC50 (Homo sapiens) | also measured
1 | CC(=O)O[C@H]1C(=O)[C@@]2(C)[C@H]([C@H](OC(=O)c3ccccc3)[C@]3(O)C[C@H](OC(=O)[C@H](O)[C@@H](NC(=O)c4ccccc4)c4ccccc4)C(C)=C1C3(C)C)[C@]1(OC(C)=O)CO[C@@H]1C[C@@H]2O |  | TGI [1]: inactive; Activity [2]: Active
2 | O=C(NO)c1ccc(Cn2c(=O)n(CCc3ccccc3)c(=O)c3cc(Cl)ccc32)cc1 | 539 | 
3 | O=C(NO)c1ccc(Cn2c(=O)n(CCc3ccccc3)c(=O)c3ccccc32)cc1 | 2790 | inhibition [3]: Active; inhibition [4]: Active; Activity [5]: Active; fold change (FC) [6]: 74.7; fold change (FC) [7]: 42.7; inhibition [8]: inactive; TGI [9]: inactive; Activity [10]: Active; inhibition [11]: Active; Activity [12]: Active; Activity [13]: Active
4 | O=C(NO)c1ccc(Cn2c(=O)n(CCc3cccc(C(F)(F)F)c3)c(=O)c3ccccc32)cc1 | 529 | Activity [12]: Active
5 | O=C(NO)c1ccc(Cn2c(=O)n(CCc3ccccc3)c(=O)c3ccccc32)s1 | 1150 | 
6 | O=C(NO)c1ccc(Cn2c(=O)n(CCc3ccc(F)cc3)c(=O)c3ccccc32)cc1 | 470 | 
7 | O=C(NO)c1ccc(Cn2c(=O)n(CCc3ccccc3)c(=O)c3cccnc32)cc1 | 384 | 
8 | O=C(NO)c1ccc(Cn2c(=O)n(CCc3ccccc3)c(=O)c3ccsc32)cc1 | 443 | 
9 | O=C(NO)c1cc(Cn2c(=O)n(CCc3ccccc3)c(=O)c3ccccc32)cs1 | > 8 | 
10 | COc1ccc2c(=O)n(CCc3ccccc3)c(=O)n(Cc3ccc(C(=O)NO)cc3)c2c1 | 235 | 
11 | O=C(NO)c1cccc(Cn2c(=O)n(CCc3ccccc3)c(=O)c3ccccc32)c1 | > 2 | 
12 | Cc1ccc2c(=O)n(CCc3ccccc3)c(=O)n(Cc3ccc(C(=O)NO)cc3)c2c1 | 64 | 
13 | O=C(NO)c1ccc(Cn2c(=O)n(CCc3ccccc3)c(=O)c3ccc(F)cc32)cc1 | 1180 | 
14 | O=C(NO)c1ccc(Cn2c(=O)n(CCc3ccccc3)c(=O)c3ccc(Cl)cc32)cc1 | 434 | 
15 | O=C(NO)c1ccc(Cn2c(=O)n(CCc3ccccc3)c(=O)c3ccc(C4CC4)cc32)cc1 | 86 | 
16 | O=C(NO)c1ccc(Cn2c(=O)n(CCc3cccc(F)c3)c(=O)c3ccccc32)cc1 | 1320 | 
17 | O=C(CCCCCCC(=O)Nc1ccccc1)NO |  | inhibition [14]: inactive
18 | O=C(NO)c1ccc(Cn2c(=O)n(CCc3ccc(O)cc3)c(=O)c3ccccc32)cc1 | 1820 | 
19 | O=C(NO)c1ccc(Cn2c(=O)n(CCc3ccccc3)c(=O)c3ccc(O)cc32)cc1 | 259 | 
20 | O=C(NO)c1ccc(Cn2c(=O)n(CCc3ccccc3)c(=O)c3ccc(C(F)(F)F)cc32)cc1 | 13 | 
21 | O=C(NO)c1ccc(Cn2c(=O)n(CCc3ccccc3)c(=O)c3cc(F)ccc32)cc1 | 235 | 
22 | COc1ccc(CCn2c(=O)c3ccccc3n(Cc3ccc(C(=O)NO)cc3)c2=O)cc1 | 369 | 
